From ChEMBL document CHEMBL4229344 (Eur J Med Chem, 2018)
Active and inactive are the calls of the source. The calls are words filed in the database; no cut-off is given here.

Experiments:
[1] = target: Activin receptor type-1-like (Homo sapiens) (UniProt P37023); test: Binding affinity to wild-type human ACVRL1 (L164 to Q503 residues) expressed in bacterial expression system assessed as residual binding level at 1 uM by Kinomescan method relative to control
How it was run: (§1)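 Single-concentration (1 μM) competition-binding screen run by KINOMEscan against a panel of 468 purified kinases and mutants. The read-out is the relative binding activity of the test compound to each kinase.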

[2] = target: Megakaryocyte-associated tyrosine-protein kinase (Homo sapiens) (UniProt P42679); test: Binding affinity to wild-type human full length CTK (M43 to P508 residues) expressed in mammalian expression system assessed as residual binding level at 1 uM by Kinomescan method relative to control; how it was run: as §1
[3] = target: Receptor tyrosine-protein kinase erbB-4 (Homo sapiens) (UniProt Q15303); test: Binding affinity to wild-type human partial length ERBB4 (L690 to K994 residues) expressed in bacterial expression system assessed as residual binding level at 1 uM by Kinomescan method relative to control
[4] = target: Vascular endothelial growth factor receptor 1 (Homo sapiens) (UniProt P17948); test: Binding affinity to wild-type human partial length FLT1 (R781 to F1239 residues) expressed in bacterial expression system assessed as residual binding level at 1 uM by Kinomescan method relative to control
How it was run: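 Kinome-wide competition binding screen against a panel of 468 purified kinases/mutants, with the test compound at a single concentration of 1 μM. Read-out is the relative binding activity of each kinase in the presence of compound.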

[5] = target: Rhodopsin kinase GRK7 (Homo sapiens) (UniProt Q8WTQ7); test: Binding affinity to wild-type human full length GRK7 (M1 to L553 residues) expressed in mammalian expression system assessed as residual binding level at 1 uM by Kinomescan method relative to control; how it was run: as §1
[6] = target: Insulin-like growth factor 1 receptor (Homo sapiens) (UniProt P08069); test: Binding affinity to wild-type human partial length IGF1R (L972 to D1294 residues) expressed in bacterial expression system assessed as residual binding level at 1 uM by Kinomescan method relative to control
Chain of Insulin-like growth factor 1 receptor (Homo sapiens) (P08069 31-736 limits assumed): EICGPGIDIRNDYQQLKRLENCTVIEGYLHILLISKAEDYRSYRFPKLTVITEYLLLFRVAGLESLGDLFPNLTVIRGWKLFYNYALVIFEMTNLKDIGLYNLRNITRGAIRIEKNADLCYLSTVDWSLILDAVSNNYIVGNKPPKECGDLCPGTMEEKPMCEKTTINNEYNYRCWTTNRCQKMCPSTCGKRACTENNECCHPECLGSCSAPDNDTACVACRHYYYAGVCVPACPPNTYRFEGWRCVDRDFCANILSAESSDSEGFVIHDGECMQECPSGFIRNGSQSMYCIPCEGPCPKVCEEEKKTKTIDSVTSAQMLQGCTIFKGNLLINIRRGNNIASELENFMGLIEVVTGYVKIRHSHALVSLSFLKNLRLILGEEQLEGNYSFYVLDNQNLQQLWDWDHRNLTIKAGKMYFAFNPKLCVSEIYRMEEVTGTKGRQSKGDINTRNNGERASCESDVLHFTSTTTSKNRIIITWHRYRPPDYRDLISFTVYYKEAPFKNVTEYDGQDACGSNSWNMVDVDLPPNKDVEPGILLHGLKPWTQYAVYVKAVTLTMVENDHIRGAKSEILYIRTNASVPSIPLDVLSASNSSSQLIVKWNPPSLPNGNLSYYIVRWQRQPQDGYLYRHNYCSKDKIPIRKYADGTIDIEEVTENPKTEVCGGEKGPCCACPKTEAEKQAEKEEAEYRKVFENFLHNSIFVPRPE
Chain of Insulin-like growth factor 1 receptor (Homo sapiens) (P08069 741-1367 limits assumed): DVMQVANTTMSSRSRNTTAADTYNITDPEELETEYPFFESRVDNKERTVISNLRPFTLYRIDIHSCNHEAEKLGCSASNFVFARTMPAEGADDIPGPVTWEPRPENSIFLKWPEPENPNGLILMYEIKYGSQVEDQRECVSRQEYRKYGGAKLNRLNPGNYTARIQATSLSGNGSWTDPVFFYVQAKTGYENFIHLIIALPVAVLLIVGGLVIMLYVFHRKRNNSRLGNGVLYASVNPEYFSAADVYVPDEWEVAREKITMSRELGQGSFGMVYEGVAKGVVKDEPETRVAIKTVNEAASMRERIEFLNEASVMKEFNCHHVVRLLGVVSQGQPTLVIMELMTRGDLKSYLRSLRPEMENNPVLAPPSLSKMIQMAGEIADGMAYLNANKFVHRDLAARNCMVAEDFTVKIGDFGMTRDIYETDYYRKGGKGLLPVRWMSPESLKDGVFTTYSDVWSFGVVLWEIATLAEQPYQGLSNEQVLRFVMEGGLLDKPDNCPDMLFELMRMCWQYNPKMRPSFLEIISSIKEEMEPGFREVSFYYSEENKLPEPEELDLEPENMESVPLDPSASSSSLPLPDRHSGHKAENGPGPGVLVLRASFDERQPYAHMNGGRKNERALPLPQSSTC

[7] = target: Inhibitor of nuclear factor kappa-B kinase subunit epsilon (Homo sapiens) (UniProt Q14164); test: Binding affinity to wild-type human full length IKK-epsilon (M1 to V716 residues) expressed in mammalian expression system assessed as residual binding level at 1 uM by Kinomescan method relative to control; how it was run: as §1
[8] = target: Mitogen-activated protein kinase kinase kinase 15 (Homo sapiens) (UniProt Q6ZN16); test: Binding affinity to wild-type human partial length MAP3K15 (T625 to L932 residues) expressed in mammalian expression system assessed as residual binding level at 1 uM by Kinomescan method relative to control
[9] = target: Mitogen-activated protein kinase kinase kinase 10 (Homo sapiens) (UniProt Q02779); test: Binding affinity to wild-type human partial length MLK2 (V52 to W380 residues) expressed in bacterial expression system assessed as residual binding level at 1 uM by Kinomescan method relative to control
Chain of Mitogen-activated protein kinase kinase kinase 10 (Homo sapiens) (Q02779 whole entry, looked up, the tested form may be a part, canonical isoform): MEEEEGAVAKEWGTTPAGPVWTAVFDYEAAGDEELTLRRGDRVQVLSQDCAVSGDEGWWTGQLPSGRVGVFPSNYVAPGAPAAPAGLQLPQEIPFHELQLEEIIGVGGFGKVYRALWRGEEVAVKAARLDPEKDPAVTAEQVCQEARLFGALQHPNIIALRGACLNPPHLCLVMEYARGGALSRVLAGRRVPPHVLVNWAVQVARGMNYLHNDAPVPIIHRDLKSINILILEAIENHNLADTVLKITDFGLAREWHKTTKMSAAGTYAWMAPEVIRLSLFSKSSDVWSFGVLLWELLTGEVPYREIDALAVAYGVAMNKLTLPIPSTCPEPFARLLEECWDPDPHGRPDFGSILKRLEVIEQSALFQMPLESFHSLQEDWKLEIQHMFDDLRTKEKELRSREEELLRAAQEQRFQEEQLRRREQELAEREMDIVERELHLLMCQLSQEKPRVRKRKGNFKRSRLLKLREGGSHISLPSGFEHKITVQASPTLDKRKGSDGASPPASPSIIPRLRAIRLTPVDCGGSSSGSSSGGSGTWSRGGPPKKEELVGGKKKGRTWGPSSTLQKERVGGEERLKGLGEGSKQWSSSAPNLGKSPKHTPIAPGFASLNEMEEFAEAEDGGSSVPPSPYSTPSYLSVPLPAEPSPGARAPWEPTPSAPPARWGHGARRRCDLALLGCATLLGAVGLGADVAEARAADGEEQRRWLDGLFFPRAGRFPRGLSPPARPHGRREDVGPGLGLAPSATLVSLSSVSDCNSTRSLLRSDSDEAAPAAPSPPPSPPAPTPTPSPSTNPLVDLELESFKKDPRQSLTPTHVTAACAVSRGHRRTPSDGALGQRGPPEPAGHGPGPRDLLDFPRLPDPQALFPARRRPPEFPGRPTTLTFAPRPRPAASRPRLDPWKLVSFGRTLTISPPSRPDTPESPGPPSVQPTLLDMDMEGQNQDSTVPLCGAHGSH

[10] = system: Phosphatidylinositol 4,5-bisphosphate 3-kinase catalytic subunit alpha isoform (Homo sapiens), P42336 [H1047L]; test: Binding affinity to human partial length PIK3CA H1047L mutant (R108 to N1068 residues) expressed in mammalian expression system assessed as residual binding level at 1 uM by Kinomescan method relative to control
How it was run: (§2)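 Kinome-wide single-concentration binding screen (KINOMEscan) at 1 μM against a panel of 468 purified kinases and mutants. Read-out is relative binding of each kinase compared with control. Selectivity across the panel was summarised as an S(10) score.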

[11] = system: Phosphatidylinositol 4,5-bisphosphate 3-kinase catalytic subunit alpha isoform (Homo sapiens), P42336 [M1043I]; test: Binding affinity to human partial length PIK3CA M1043I mutant (R108 to N1068 residues) expressed in mammalian expression system assessed as residual binding level at 1 uM by Kinomescan method relative to control; how it was run: as §2
Chain of Phosphatidylinositol 4,5-bisphosphate 3-kinase catalytic subunit alpha isoform (Homo sapiens), P42336 [M1043I] (P42336 whole entry M1043I, the tested form may be a part, canonical isoform): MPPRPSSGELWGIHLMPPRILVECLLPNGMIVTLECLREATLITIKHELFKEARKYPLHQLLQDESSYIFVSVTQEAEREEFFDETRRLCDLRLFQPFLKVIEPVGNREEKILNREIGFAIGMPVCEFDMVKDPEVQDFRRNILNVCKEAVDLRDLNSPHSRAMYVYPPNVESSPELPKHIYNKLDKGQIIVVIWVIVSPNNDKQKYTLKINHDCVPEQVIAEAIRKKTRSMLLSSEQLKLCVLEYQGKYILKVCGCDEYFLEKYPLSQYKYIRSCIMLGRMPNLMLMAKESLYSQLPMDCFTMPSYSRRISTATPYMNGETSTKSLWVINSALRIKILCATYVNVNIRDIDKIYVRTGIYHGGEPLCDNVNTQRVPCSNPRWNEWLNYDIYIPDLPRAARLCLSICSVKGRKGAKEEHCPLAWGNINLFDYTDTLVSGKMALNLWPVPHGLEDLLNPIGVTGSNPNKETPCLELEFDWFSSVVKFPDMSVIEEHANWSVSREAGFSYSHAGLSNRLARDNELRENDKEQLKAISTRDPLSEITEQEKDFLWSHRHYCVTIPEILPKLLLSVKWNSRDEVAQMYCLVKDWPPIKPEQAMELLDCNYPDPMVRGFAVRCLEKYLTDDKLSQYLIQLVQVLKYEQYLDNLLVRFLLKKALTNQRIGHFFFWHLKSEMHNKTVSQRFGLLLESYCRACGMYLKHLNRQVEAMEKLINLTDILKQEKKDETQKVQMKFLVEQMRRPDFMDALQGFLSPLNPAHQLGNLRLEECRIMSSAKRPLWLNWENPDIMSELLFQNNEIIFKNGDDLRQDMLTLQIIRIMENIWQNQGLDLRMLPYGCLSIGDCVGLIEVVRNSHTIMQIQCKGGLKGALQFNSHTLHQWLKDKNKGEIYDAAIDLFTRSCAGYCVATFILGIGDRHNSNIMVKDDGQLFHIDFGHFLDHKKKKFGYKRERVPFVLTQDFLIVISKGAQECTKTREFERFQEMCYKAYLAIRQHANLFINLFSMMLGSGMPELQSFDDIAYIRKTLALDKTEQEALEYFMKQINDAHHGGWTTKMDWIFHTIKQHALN

[12] = target: Phosphatidylinositol 4,5-bisphosphate 3-kinase catalytic subunit gamma isoform (Homo sapiens) (UniProt P48736); test: Binding affinity to wild-type human partial length PIK3CG (S144 to A1102 residues) expressed in mammalian expression system assessed as residual binding level at 1 uM by Kinomescan method relative to control
[13] = target: Protein kinase C epsilon type (Homo sapiens) (UniProt Q02156); test: Binding affinity to wild-type human partial length PRKCE (A378 to P737 residues) expressed in mammalian expression system assessed as residual binding level at 1 uM by Kinomescan method relative to control
Chain of Protein kinase C epsilon type (Homo sapiens) (Q02156 whole entry, the tested form may be a part): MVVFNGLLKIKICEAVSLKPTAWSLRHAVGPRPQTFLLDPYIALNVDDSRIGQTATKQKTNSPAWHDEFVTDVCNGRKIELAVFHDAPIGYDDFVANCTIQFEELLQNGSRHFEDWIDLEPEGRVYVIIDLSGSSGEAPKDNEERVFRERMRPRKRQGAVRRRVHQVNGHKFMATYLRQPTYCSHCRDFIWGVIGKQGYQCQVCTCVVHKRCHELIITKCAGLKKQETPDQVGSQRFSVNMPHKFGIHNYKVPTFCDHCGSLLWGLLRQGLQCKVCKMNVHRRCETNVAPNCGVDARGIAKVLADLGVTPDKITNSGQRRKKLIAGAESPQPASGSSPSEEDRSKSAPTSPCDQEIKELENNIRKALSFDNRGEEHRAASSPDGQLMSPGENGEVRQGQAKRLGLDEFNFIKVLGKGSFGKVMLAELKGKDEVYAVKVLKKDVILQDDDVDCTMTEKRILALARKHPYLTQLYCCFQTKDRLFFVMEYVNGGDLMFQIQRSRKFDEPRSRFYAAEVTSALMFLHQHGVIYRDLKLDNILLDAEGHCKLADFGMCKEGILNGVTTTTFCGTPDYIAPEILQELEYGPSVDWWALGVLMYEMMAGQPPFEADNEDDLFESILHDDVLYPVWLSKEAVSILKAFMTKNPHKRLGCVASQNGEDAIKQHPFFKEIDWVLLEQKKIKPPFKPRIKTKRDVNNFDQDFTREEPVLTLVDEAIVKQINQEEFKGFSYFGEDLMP
How it was run: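 KINOMEscan competition binding against a panel of 468 purified kinases/mutants, compound tested at 1 μM; readout is relative binding activity versus control.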

[14] = target: Ribosomal protein S6 kinase alpha-2 (Homo sapiens) (UniProt Q15349); test: Binding affinity to wild-type human partial length C-terminal RSK3 kinase domain 2 (V403 to K700 residues) expressed in bacterial expression system assessed as residual binding level at 1 uM by Kinomescan method relative to control
[15] = target: Serine/threonine-protein kinase 16 (Homo sapiens) (UniProt O75716); test: Binding affinity to wild-type human partial length STK16 (G11 to I305 residues) expressed in bacterial expression system assessed as residual binding level at 1 uM by Kinomescan method relative to control
[16] = target: Serine/threonine-protein kinase TBK1 (Homo sapiens) (UniProt Q9UHD2); test: Binding affinity to wild-type human full length TBK1 (M1 to L729 residues) expressed in mammalian expression system assessed as residual binding level at 1 uM by Kinomescan method relative to control
Chain of Serine/threonine-protein kinase TBK1 (Homo sapiens) (Q9UHD2 whole entry, the tested form may be a part): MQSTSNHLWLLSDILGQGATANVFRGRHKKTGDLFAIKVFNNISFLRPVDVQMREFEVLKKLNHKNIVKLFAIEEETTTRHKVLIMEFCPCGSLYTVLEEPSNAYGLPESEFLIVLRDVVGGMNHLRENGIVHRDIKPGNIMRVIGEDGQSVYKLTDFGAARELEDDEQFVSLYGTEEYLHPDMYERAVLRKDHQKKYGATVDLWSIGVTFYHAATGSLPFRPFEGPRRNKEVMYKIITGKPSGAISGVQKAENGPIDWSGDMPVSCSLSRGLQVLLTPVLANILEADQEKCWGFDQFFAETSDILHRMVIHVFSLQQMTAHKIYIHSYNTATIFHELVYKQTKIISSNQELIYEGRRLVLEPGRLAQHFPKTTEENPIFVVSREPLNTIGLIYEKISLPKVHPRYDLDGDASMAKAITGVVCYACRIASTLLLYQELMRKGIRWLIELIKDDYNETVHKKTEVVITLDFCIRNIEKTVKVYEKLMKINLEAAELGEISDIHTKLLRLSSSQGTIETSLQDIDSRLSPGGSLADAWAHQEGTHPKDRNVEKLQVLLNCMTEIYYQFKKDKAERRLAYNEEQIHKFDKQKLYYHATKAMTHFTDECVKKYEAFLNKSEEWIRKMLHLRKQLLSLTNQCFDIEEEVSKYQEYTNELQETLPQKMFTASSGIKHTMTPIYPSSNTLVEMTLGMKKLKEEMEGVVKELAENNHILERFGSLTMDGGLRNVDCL
How it was run: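 Single-concentration KINOMEscan (DiscoverX) binding screen at 1 μM against a panel of 468 purified kinases and mutants. The read-out is binding relative to control.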

[17] = target: Non-receptor tyrosine-protein kinase TYK2 (Homo sapiens) (UniProt P29597); test: Binding affinity to wild-type human partial length TYK2 JH1 catalytic domain (V877 to C1187 residues) expressed in mammalian expression system assessed as residual binding level at 1 uM by Kinomescan method relative to control
[18] = target: Wee1-like protein kinase 2 (Homo sapiens) (UniProt P0C1S8); test: Binding affinity to wild-type human partial length WEE2 (M204 to K492 residues) expressed in bacterial expression system assessed as residual binding level at 1 uM by Kinomescan method relative to control
[19] = target: Tyrosine-protein kinase ZAP-70 (Homo sapiens) (UniProt P43403); test: Binding affinity to wild-type human partial length ZAP70 (D20 to G299 residues) expressed in mammalian expression system assessed as residual binding level at 1 uM by Kinomescan method relative to control
[20] = MRT (0 to t) in Sprague-Dawley rat at 10 mg/kg, po; type: ADME, organism-based; conditions: in vivo
EOL1 = test: Induction of apoptosis in human EOL-1 cells assessed as cleaved PARP expression level at 3 to 100 nM after 24 hrs by Western blot analysis; type: functional, cell-based
How it was run: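 Cells exposed to compound or DMSO for the stated periods, then lysed and immunoblotted for PARP and caspase-3 cleavage, with β-actin as loading control. NCI-H1703 stimulation used PDGF AA at 100 ng/mL.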

SMILES: Cc1ccc(NC(=O)c2ccc(CN(CCN(C)C)C(=O)c3cccnc3)cc2)cc1Nc1nccc(-c2cccnc2)n1
- Activity [1]: 100%
- Activity [2]: 90%
- Activity [3]: 85%
- Activity [4]: 75%
- Activity [5]: 100%
- Activity [6]: 95%
- Activity [7]: 100%
- Activity [8]: 100%
- Activity [9]: 96%
- Activity [10]: 88%
- Activity [11]: 100%
- Activity [12]: 99%
- Activity [13]: 80%
- Activity [14]: 88%
- Activity [15]: 88%
- Activity [16]: 86%
- Activity [17]: 100%
- Activity [18]: 96%
- Activity [19]: 100%
- MRT last [20]: 3.33 h
- Activity (EOL1): Active
